PMI act hi M6P = PMI (human) activation, high substrate; coupled PMI enzyme assay, resazurin fluorescence, 20 min; stronger effect = higher value; 1 = untreated enzyme, 0 = substrate-free blank; activation factor at 20 µM; 0.34% of 190,000 active;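 active = activation factor of 2 or more at 20 µM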
Target sequence (P34949 whole entry, looked up): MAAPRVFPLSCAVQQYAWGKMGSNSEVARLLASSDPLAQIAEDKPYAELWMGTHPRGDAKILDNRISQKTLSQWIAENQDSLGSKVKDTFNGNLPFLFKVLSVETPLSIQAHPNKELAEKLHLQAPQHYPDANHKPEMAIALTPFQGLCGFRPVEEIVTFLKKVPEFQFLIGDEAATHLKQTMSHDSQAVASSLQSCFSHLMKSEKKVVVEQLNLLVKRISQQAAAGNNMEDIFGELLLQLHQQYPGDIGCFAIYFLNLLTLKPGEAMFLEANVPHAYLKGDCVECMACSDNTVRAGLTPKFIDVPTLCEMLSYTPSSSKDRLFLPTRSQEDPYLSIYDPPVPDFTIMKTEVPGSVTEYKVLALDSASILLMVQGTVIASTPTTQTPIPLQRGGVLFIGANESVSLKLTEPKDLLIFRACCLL
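Material: human phosphomannose isomerase with PGI, G6PDH, diaphorase coupling enzymes. Quantity: 15 ng/mL PMI. Medium: HEPES pH 7.4 buffer with MgCl2 and Tween-20. Reagent: Near-saturating mannose-6-phosphate, 1.0 mM. Compound: 20 µM single dose. Times: enzyme reaction with compound 20 min at room temperature. Detection: resorufin fluorescence at Ex 544/Em 590 nm.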
G6PDH CS = counter-screen for G6PDH assay hits: L. mesenteroides G6PDH inhibition. Purified L. mesenteroides G6PDH, diaphorase/resazurin coupled fluorescence, 45 min. 0.12% of 200,000 active. inhibition, % at 5 µM; in the data active = inhibition above about 50%
PMI act = phosphomannose isomerase (human) activation. 0.005% of 190,000 active. activation factor at 20 µM. AID 1214. purified human PMI, coupled resazurin fluorescence, 20 min; stronger effect = higher value; 1 = vehicle control, 0 substrate-free wells. P34949;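 active = activation factor of 2 or more at 20 µM, relative to plate controls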
Diaphorase inh = diaphorase inhibition or chemical oxidation counter-screen. 0.69% of 190,000 active. AID 1217. diaphorase resazurin-to-resorufin fluorescence, NADH, 16 min; bacterial (C. kluyveri) enzyme, not human. inhibition, % at 20 µM;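 active = primary screen inhibition at 20 µM above a set limit, cut at about 50% in these data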;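 note: plate controls were DMSO with full reaction for no effect and wells lacking NADH for full effect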
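Test system: bacterial diaphorase enzyme (C. kluyveri); Quantity: 0.14 U/mL diaphorase, enzyme working solution; Times: reaction incubation of 16 min at room temperature; Measured by: fluorescence of resorufin formed from resazurin, Ex 544/Em 590 nm; Benchmarks: positive control minus NADH, DMSO neutral control.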
Diaph act CS = activates diaphorase or chemically reduces, flagging diaphorase assay artifacts; AID 1229; Diaphorase/resazurin coupled assay, resorufin fluorescence, 16 min; stronger effect = higher value; 1 = vehicle wells, 0 = NADH-free wells; activation factor at 20 µM; 0.005% of 190,000 active;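 active = diaphorase activity raised at least twofold by the compound at 20 µM; inactive = activation factor below 2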
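Material: bacterial diaphorase enzyme (C. kluyveri); amount: enzyme 0.07 U/mL final; reagent: NADH substrate 0.114 mM plus resazurin dye 0.1 mM, final; doses: single compound dose of 20 µM, 1% DMSO final; timing: 16 min enzyme reaction, ambient temperature; measured by: fluorescence of resorufin, 544 nm excitation, 590 nm emission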
Numbers without * were called inactive. This is a sample that favours compounds with a hit; in the whole collection about 1.1% have one here.

SMILES	PMI act hi M6P	G6PDH CS	PMI act	Diaphorase inh	Diaph act CS
COc1cc2c(c3oc(-c4ccccc4)cc(=O)c13)C=CC(C)(C)O2	1	23.1	1	81.8*	0.2
O=c1ccc2cc3c([nH]c4ccc(Br)cc43)oc-2c1O	0.4	15.9	0.3	75.8*	0.2
O=C(O)/C(=C\c1ccc(Cl)c([N+](=O)[O-])c1)c1ccc(S(=O)(=O)N2CCCCC2)s1	0.4	8.5	0.8	60.6*	0.4
CC1CN(CCCCOc2ccc(F)cc2)CC(C)O1 (stereo not given)	1.1	7.2	1.1	14.4	0.9
Nc1c(C(=O)NC2CC2)c2nc3ccccc3nc2n1-c1ccc2c(c1)OCO2	0.5	12.0	0.9	65.5*	0.3
CCC1(C)Cc2c(sc3nnn(Cc4ccccc4Cl)c(=O)c23)CO1 (stereo not given)	1	3.7	0.9	57.3*	0.4
CN/N=C(\Cc1nc2ccccc2[nH]1)c1ccc([N+](=O)[O-])cc1	0.9	4.4	1.1	10.0	0.9
CCn1c(O)c(N=NC2=NC(=O)CS2)c2ccccc21	1.1	1.8	1	65.4*	0.3
CC1=NN(c2ccc(S(=O)(=O)O)cc2Cl)C(=O)C1	2*	7.9	1.4	26.2	0.7
CCOC(=O)C1CCN(C(=O)Nc2ccc3nc(-c4ccco4)c(-c4ccco4)nc3c2)CC1	1.3	0.6	1.1	52.3*	0.5
C/C(=N\N=C\c1ccc(N(C)C)cc1)c1cccc([N+](=O)[O-])c1	2.3*	-18.4	1.6	12.4	0.9
CCOC(=O)c1c2ccc(OCC(=O)N/N=C/c3ccccc3C(F)(F)F)cc2n2ccccc12	0.4	38.4	0.4	51.6*	0.5
CCCn1c(SCC(=O)NCCc2ccccc2)nnc1-c1ccco1	1.1	5.6	1.1	2.0	1
CCC1=NN2C(=N)/C(=C\c3cccn3-c3ccc(C)c(C)c3)C(=O)N=C2S1	1.1	-1.7	1	27.0	0.7
O=C(NNc1ccc([N+](=O)[O-])cc1)C12CC3CC(CC(C3)C1)C2	1.1	16.8	1.1	4.1	1
COc1ccc(C(=O)CSc2n[nH]c(-c3ccco3)n2)cc1	0.8	2.3	1	19.7	0.8
CC1=C(C(=O)Nc2ccccc2)C(c2cccs2)NC(=O)N1 (stereo not given)	1	6.9	1	10.8	0.9
COc1ccc2c(C)cc(SCC(=O)Nc3nsc(-c4ccc(C)cc4)n3)nc2c1	0.9	9.6	0.9	21.1	0.8
CCc1ccc2[nH]c(=O)c(C(c3nnnn3CC3CCCO3)N3CCCc4ccccc43)cc2c1 (stereo not given)	0.9	18.6	0.5	67.8*	0.3
CCOc1ccc(CC(=O)C2=C(N3CCOCC3)CC(C)(C)CC2=O)cc1OCC	1	7.1	1.3	9.0	0.9
O=C(COC(=O)c1ccc(F)c(S(=O)(=O)N2CCCCC2)c1)NCc1ccc(F)cc1	1	6.6	1	3.0	1
Cc1cccc(NC(=S)c2nc3ccccc3s2)c1	1	-1.8	1	9.2	0.9
CCCCCNC(=O)c1ccc2c(=O)[nH]c3c(C(=O)NCC4CCCO4)sc(=S)n3c2c1 (stereo not given)	0.9	-2.4	0.9	64.8*	0.4
Cc1nn(-c2ccccc2)c(C)c1/C=N/n1c(-c2ccc(Cl)cc2)n[nH]c1=S	0.9	-26.0	0.9	6.6	0.9
N#CCC(=O)Nc1ccc(C(F)(F)F)cc1N1CCOCC1	0.9	4.4	0.9	1.7	1
SMILES	PMI act hi M6P	G6PDH CS	PMI act	Diaphorase inh	Diaph act CS
O=C(Nc1cccc(S(=O)(=O)N2CCCCC2)c1)c1ccc(S(=O)(=O)C(F)F)cc1	0.9	3.1	0.9	20.0	0.8
Clc1ccc(/C(Cc2nc3ccccc3[nH]2)=N\Nc2ccccc2)cc1	3*	19.0	1.8	0.0	1
Nc1cc(-c2ccncc2)c[nH]c1=O	0.3	38.0	0.5	65.6*	0.3
C/C(=N\Nc1cccc(C(=O)O)c1)c1ccc(Cl)s1	2.6*	-0.6	1.8	10.1	0.9
Cc1cc(=O)[nH]c(N=N/C(=N/Nc2ccccc2C)c2ccccc2)n1	1.8	5.1	1.5	5.1	0.9
O=C(O)/C(=C\c1ccccc1Cl)c1ccc(S(=O)(=O)N2CCCCC2)s1	1.2	13.3	1	16.0	0.8
O=C(CCCN1C(=O)c2cccnc2C1=O)Nc1ccc(Br)cc1	1	7.3	1	6.6	0.9
Cc1ccc(S(=O)(=O)n2cnc3cc([N+](=O)[O-])ccc32)cc1C	1.1	8.0	1.1	5.0	0.9
NS(=O)(=O)c1ccc(CCNC(=O)COC(=O)CCSc2ccc(Cl)cc2)cc1	1	8.9	1	5.1	0.9
O=C(NC1CCCCCCC1)c1c(O)c2ccccc2[nH]c1=O	1.1	11.2	1	-12.6	1.1
O=c1[nH]c(/C=C2\C=Nc3ccccc32)c(O)n1Cc1ccccc1F	0.8	5.7	0.8	69.3*	0.3
CCC1=NN2C(=N)/C(=C\c3ccc(OCc4cc(=O)n5nc(CC)sc5n4)c(OC)c3)C(=O)N=C2S1	1	0.4	1.1	54.2*	0.5
CCOC(=O)c1c(C)c(C(=O)N2CCN(c3ccc(F)cc3)CC2)c(C)n1C	0.9	1.3	0.9	16.1	0.8
O=C(CNCCc1ccccc1)N1CCc2ccccc2C1	0.9	4.9	1.1	4.5	1
Cc1cccc2cc(C(c3nnnn3CC3CCCO3)N3CCc4ccccc4C3)c(=O)[nH]c12 (stereo not given)	1.3	21.7	1	55.1*	0.4
COc1cc(CCN2C(=O)N[C@@H](c3cccc(C(F)(F)F)c3)C(C(C)=O)=C2C)cc(OC)c1OC	2*	8.5	1.6	5.2	0.9
Cc1cccc2cc(C(c3nnnn3CC3CCCO3)N3CCCC4(CCCCC4)C3)c(=O)[nH]c12 (stereo not given)	0.9	6.0	1	30.9	0.7
Cc1ccc(NC(=S)Nc2ccc3nc(-c4ccccn4)c(-c4ccccn4)nc3c2)cc1C	0.4	60.0*	0.2	74.7*	0.3
O=C(CN1CC(=O)Oc2ccccc21)OCC(=O)c1ccc(F)cc1	1	27.8	1.1	51.4*	0.5
CN1CCC(OC(=O)c2cccc(Cl)c2)CC1	1.2	8.3	1.2	2.7	1
CCOC(=O)CCCNC(=O)CSc1nc2ccc(OCC)cc2[nH]1	0.8	0.4	0.8	53.6*	0.5
Cc1oc2c(O)c(O)ccc2c(=O)c1-c1cnn(-c2ccccc2)c1	0.6	14.9	0.2	70.0*	0.3
COc1ccc(C2CC(c3cccs3)=NN2S(C)(=O)=O)cc1OC (stereo not given)	1	14.5	1	-0.2	1

Bioassay records: PubChem, Sanford-Burnham Center for Chemical Genomics
